Data set [1] deals with T1, Amine oxidase [flavin-containing] B (Homo sapiens, UniProt P27338).
T1 sequence (P27338 whole entry): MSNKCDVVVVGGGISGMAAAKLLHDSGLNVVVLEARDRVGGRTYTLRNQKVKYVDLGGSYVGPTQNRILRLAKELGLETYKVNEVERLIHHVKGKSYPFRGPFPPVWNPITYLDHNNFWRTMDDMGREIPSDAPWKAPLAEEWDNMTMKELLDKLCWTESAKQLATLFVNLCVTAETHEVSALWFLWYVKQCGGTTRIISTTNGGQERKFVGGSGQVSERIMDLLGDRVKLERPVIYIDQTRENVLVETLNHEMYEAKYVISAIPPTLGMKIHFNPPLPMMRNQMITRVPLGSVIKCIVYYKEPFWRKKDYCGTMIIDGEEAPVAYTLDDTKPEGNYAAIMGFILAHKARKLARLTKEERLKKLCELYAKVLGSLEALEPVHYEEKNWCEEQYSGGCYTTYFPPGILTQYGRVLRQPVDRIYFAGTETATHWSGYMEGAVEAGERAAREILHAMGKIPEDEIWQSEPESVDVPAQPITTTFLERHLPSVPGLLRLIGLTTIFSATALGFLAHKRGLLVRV
Nature of the data set: Inhibition of recombinant human MAO-B using benzylamine as substrate preincubated for 15 mins followed by substrate addition measured after 20 mins by amplex red reagent based spectrophotometric assay.

In data set [2] the target is T2, Amine oxidase [flavin-containing] A (Homo sapiens, UniProt P21397).
T2 sequence (P21397 whole entry): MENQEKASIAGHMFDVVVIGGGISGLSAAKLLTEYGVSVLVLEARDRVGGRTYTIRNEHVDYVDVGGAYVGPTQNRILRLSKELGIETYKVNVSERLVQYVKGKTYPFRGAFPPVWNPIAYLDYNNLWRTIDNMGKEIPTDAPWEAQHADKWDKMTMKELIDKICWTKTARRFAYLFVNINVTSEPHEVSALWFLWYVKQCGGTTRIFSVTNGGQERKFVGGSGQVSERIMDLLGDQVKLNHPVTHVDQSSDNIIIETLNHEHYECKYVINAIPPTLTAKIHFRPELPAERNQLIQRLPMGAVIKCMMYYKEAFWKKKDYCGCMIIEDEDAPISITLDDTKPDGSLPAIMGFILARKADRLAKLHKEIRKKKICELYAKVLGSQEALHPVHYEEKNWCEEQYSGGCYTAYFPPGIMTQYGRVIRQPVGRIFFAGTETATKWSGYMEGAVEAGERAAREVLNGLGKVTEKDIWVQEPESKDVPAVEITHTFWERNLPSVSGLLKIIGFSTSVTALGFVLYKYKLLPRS
Nature of the data set: Inhibition of recombinant human MAO-A using p-tyramine as substrate preincubated for 15 mins followed by substrate addition measured after 20 mins by amplex red reagent based spectrophotometric assay. A digest of the protocol:
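Recombinant human MAO-A with compounds at final 10⁻⁵–10 µM, preincubated 15 min at 37 °C in 50 mM sodium phosphate, pH 7.4. Reaction started by adding 200 µM Amplex Red, 2 U/mL horseradish peroxidase and 2 mM p-tyramine. IC50 came from dose-response curves in quadruplicate, as mean ± S.E.M.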

The species named for a further data set is Homo sapiens. Nature of the data set: Selectivity index, ratio of IC50 for recombinant human MAO-A to IC50 for recombinant human MAO-B.
Data set [3] concerns the target T1, Amine oxidase [flavin-containing] B. The data set is described as follows: Competitive inhibition of recombinant human MAO-B assessed as Vmax for substrate using varying level of benzylamine substrate preincubated for 15 mins followed by substrate addition measured after 20 mins by Lineweaver-Burk plot analysis. Summed up: (§1)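 Recombinant human MAO-B with benzylamine at 0.065, 0.125, 0.25, 0.5, 1, 2 and 4 mM, with inhibitor at 0, 0.3, 1 and 3 nM. Amplex Red/HRP H2O2-coupled fluorescence in 50 mM sodium phosphate pH 7.4 at 37 °C. Initial rates taken from progression curves; Lineweaver-Burk double-reciprocal analysis.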

Data set [4] shares this target. The data set is described as follows: Competitive inhibition of recombinant human MAO-B using varying level of benzylamine substrate preincubated for 15 mins followed by substrate addition measured after 20 mins by Lineweaver-Burk plot analysis. Summed up: as §1
Data set [5] concerns Mus musculus. The data set is described as follows: Anti-parkinson's activity in MPTP-induced C57Bl/6 mouse model of Parkinson's disease assessed as restoration of MPTP-induced weight loss at 30 mg/kg, po administered for 3 consecutive days. The class given is functional, organism-based. A digest of the protocol: (§2)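 Male C57Bl/6 mice, 10 weeks old, 23–25 g (n = 5-8 per group). MPTP-HCl 20 mg/kg i.p., given as 4 injections at 2 h intervals. Drug 30 mg/kg/day p.o. for 3 consecutive days spanning MPTP dosing. Vehicle was 12.5% castor oil/ethanol (equal parts) in distilled water. Saline-treated controls.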

Data set [6] deals with Mus musculus. The data set is described as follows: Anti-parkinson's activity in MPTP-induced C57Bl/6 mouse model of Parkinson's disease assessed as restoration of motor ability by measuring ascending ability to reach stable position at 30 mg/kg, po administered for 3 consecutive days measured 6 days after MPTP injection by coathanger method. The class given is functional, organism-based. Summed up:
as §2

The subject of data set [7] is Mus musculus. Nature of the data set: Anti-parkinson's activity in MPTP-induced C57Bl/6 mouse model of Parkinson's disease assessed as restoration of motor ability at 30 mg/kg, po administered for 3 consecutive days measured 6 days after MPTP injection by vertical grid test. Type of data set: functional, organism-based. Summed up:
as §2

The test system of data set [8] is Mus musculus. The data set is described as follows: Restoration of MPTP-induced tyrosine hydroxylase enzyme activity loss in C57Bl/6 mouse assessed as enzyme activity loss in DAergic neurons of substantia nigra pars compacta at 30 mg/kg, po administered for 3 consecutive days measured 6 days after MPTP injection by DAB staining based microscopic method. Type of data set: functional. Summed up:
as §2

Data set [9] relates to Mus musculus. Nature of the data set: Anti-parkinson's activity in MPTP-induced C57Bl/6 mouse model of Parkinson's disease assessed as restoration of MPTP-induced reduction in TH-immunoreactive fiber density in striatum at 30 mg/kg, po administered for 3 consecutive days measured 6 days after MPTP injection by DAB staining based microscopic method. Type of data set: functional, organism-based. A digest of the protocol: as §2

Experimental findings from ChEMBL document CHEMBL4177719, “Synthesis and evaluation of biaryl derivatives for structural characterization of selective monoamine oxidase B inhibitors toward Parkinson's disease therapy” (Bioorg Med Chem, 2018) are described below.

Activity calls are given as the source filed them. No cut-off for these calls is given here. Some results are limits rather than exact numbers.

Usually IC50 stands for the concentration needed to halve the response being measured. What is called Ki is the equilibrium dissociation constant of an inhibitor or competing ligand from its target. As to `Cl.NCCc1ccc(OCc2ccc(C(F)(F)F)cc2)cc1`, the IC50 was 9 nM in [1] and over 100000 nM in data set [2]. For the same compound, the Ratio IC50 in the data set listed under Homo sapiens is over 11000. Moreover, in data set [3], the Vmax is 5.86 ×10⁷ U/min. In [4], the Ki is 6.88 nM. Further, the result in the data set on Mus musculus [5], in the data set with Mus musculus [6], in the data set with Mus musculus [7] and with Mus musculus [9] was Active. The Activity in the data set on Mus musculus [8] came out at 38%.

With `Nc1ccc(OCc2cccc(F)c2)cc1`, the IC50 in data set [1] is 2480 nM; in data set [2], over 100000 nM. Besides, in the data set listed under Homo sapiens, the Ratio IC50 was over 40.

For `NCCc1ccc(OCc2cccc(F)c2)cc1`, the IC50 in data set [1] was 193 nM; in data set [2] it was over 100000 nM. For the same compound, the Ratio IC50 in the data set filed under Homo sapiens was over 510.

With `NCc1ccc(OCc2ccc(Cl)cc2)cc1`, the IC50 in data set [1] is 440 nM; in data set [2], over 30000 nM. Besides, the Ratio IC50 in the data set listed under Homo sapiens is over 68.

Take `NCCc1ccc(OCc2ccccc2F)cc1`: the results for the IC50 in data set [1] and in data set [2] were 396 nM and over 10000 nM, respectively. Moreover, the Ratio IC50 in the data set filed under Homo sapiens was over 25.

Turning to `Nc1ccc(OCc2cccc(C(F)(F)F)c2)cc1`, the IC50 in data set [1] is 1510 nM; in data set [2] it was over 100000 nM. Also, the Ratio IC50 in the data set filed under Homo sapiens was over 66.

In the case of `NC(=O)c1ccc(OCc2ccccc2F)cc1`, the IC50 was 1050 nM in data set [1] and over 100000 nM in data set [2]. Also, the Ratio IC50 in the data set filed under Homo sapiens was over 95.

`NC(=O)c1ccc(OCc2ccc(F)cc2)cc1`: the IC50 in data set [1] is 271 nM; in data set [2] it was over 100000 nM. The Ratio IC50 in the data set filed under Homo sapiens was over 360.

For the compound `Nc1ccc(OCc2ccc(C(F)(F)F)cc2)cc1`, the IC50 in [1] was 402 nM; in [2], over 100000 nM. In addition, the Ratio IC50 in the data set listed under Homo sapiens was over 240.

Turning to `NCCc1ccc(-c2ccccc2Cl)cc1`, the IC50 was 8340 nM in data set [1] and over 10000 nM in data set [2]. Besides, the Ratio IC50 in the data set listed under Homo sapiens is over 1.2.

As to `NCCc1ccc(OCc2cccc(Cl)c2)cc1`, the IC50 in [1] was 62 nM; in data set [2] it was over 100000 nM. Further, in the data set filed under Homo sapiens, the Ratio IC50 is over 1600.

Regarding `NCCc1ccc(OCc2ccccc2C(F)(F)F)cc1`, the IC50 is 1800 nM in data set [1] and over 100000 nM in [2]. Further, the Ratio IC50 in the data set listed under Homo sapiens is over 55.

On to `NCCc1ccc(OCc2ccc(F)cc2)cc1`, for which the results for the IC50 in data set [1] and in data set [2] were 109 nM and over 100000 nM, respectively. Moreover, the Ratio IC50 in the data set filed under Homo sapiens is over 910.

As to `COc1cccc(COc2ccc(CCN)cc2)c1`, the IC50 in data set [1] is 305 nM; in [2] it was over 10000 nM. Besides, the Ratio IC50 in the data set listed under Homo sapiens is over 33.

With `COc1cccc(-c2ccc(CCN)cc2)c1`, the IC50 in [1] is 5000 nM; in [2], over 10000 nM. In the data set listed under Homo sapiens, the Ratio IC50 is over 1.9.

`NCCc1ccc(-c2ccc(C(F)(F)F)cc2)cc1`: the IC50 in data set [1] is 41 nM; in data set [2], over 10000 nM. Further, in the data set filed under Homo sapiens, the Ratio IC50 was over 240.

Regarding `NCc1ccc(OCc2cccc(Cl)c2)cc1`, the IC50 in data set [1] is 257 nM; in data set [2], over 100000 nM. For the same compound, the Ratio IC50 in the data set filed under Homo sapiens is over 380.

As for `NC(=O)c1ccc(OCc2cccc(C(F)(F)F)c2)cc1`, the IC50 in data set [1] was 1110 nM; in data set [2] it was over 100000 nM. For the same compound, the Ratio IC50 in the data set listed under Homo sapiens was over 90.
